The source made the active and inactive calls. The rule behind the calls is not given here.
What was measured:
[1] = Photostability of compound in PBS buffer at 4 W/450 nm measured after 10 mins; format: physicochemical
Summary of the method: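 Probe in PBS (pH 7) under continuous light (4 W, 450 nm); fluorescence intensity was followed over irradiation time up to 10 min.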

[2] = molecular target: T1, Muscarinic acetylcholine receptor M2 (Homo sapiens) (UniProt P08172); test: Binding affinity to N-terminal human M2 receptor expressed in HEK293T cell pretreated for 5 mins in presence of atropine by BRET assay; format: cell-based; conditions: filed as antagonist, dose <= 1000.0 nM
T1 sequence (whole entry): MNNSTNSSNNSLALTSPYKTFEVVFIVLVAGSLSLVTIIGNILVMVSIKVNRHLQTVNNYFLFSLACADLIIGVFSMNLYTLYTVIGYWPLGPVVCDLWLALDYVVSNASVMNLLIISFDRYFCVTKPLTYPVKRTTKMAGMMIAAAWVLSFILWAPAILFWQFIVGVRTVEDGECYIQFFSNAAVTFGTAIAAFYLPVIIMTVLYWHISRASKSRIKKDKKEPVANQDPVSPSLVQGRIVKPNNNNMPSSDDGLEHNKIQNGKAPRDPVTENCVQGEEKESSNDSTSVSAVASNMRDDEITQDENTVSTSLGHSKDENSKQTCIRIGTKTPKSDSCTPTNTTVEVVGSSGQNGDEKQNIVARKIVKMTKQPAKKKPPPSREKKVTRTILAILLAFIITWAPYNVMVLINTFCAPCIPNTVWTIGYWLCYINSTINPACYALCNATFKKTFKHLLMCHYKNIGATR

[3] = molecular target: T1, Muscarinic acetylcholine receptor M2 (Homo sapiens); test: Binding affinity to human M2 receptor expressed in HEK293T cells by confocal microscopic analysis; format: cell-based
[4] = molecular target: T1, Muscarinic acetylcholine receptor M2 (Homo sapiens); test: Binding affinity to human M2 receptor expressed in HEK293T cells measured for 3 min by confocal microscopic analysis; format: cell-based; conditions: filed as antagonist
[5] = molecular target: T1, Muscarinic acetylcholine receptor M2 (Homo sapiens); test: Binding affinity to human M2 receptor expressed in HEK293T cells by two-photon microscopic analysis; format: cell-based; conditions: filed as antagonist
[6] = molecular target: T1, Muscarinic acetylcholine receptor M2 (Homo sapiens); test: Binding affinity to human M2 receptor expressed in HEK293T cell membrane cells by STED microscopic analysis; format: cell membranes; conditions: filed as antagonist
[7] = molecular target: T2, Muscarinic acetylcholine receptor M2 (Homo sapiens, UniProt P08172); test: Displacement of [3H]-NMS from human muscarinic M2 receptor expressed in CHO cells; format: cell-based
T2 sequence (P08172 whole entry): T1 sequence (whole entry)
Summary of the method: (§1)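 Membranes from CHO cells transfected with human M1–M5 receptors; competition binding against the orthosteric antagonist [3H]-N-methylscopolamine. Ki values were taken from the competition curves. Ratios divide the Ki at M1, M3, M4 or M5 by the Ki at M2 from the same assay.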

[8] = molecular target: Muscarinic acetylcholine receptors; M1 & M2 (Homo sapiens) (UniProt P11229+P08172); test: Selectivity ratio of Ki for displacement of [3H]-NMS from human muscarinic M1 receptor to Ki for displacement of [3H]-NMS from human muscarinic M2 receptor; format: protein assay; summary of the method: as §1
[9] = molecular target: Muscarinic acetylcholine receptors; M2 & M3 (Homo sapiens) (UniProt P20309+P08172); test: Selectivity ratio of Ki for displacement of [3H]-NMS from human muscarinic M3 receptor to Ki for displacement of [3H]-NMS from human muscarinic M2 receptor; format: protein assay; summary of the method: as §1
[10] = molecular target: Muscarinic acetylcholine receptor M2 and M4 (Homo sapiens) (UniProt P08173+P08172); test: Selectivity ratio of Ki for displacement of [3H]-NMS from human muscarinic M4 receptor to Ki for displacement of [3H]-NMS from human muscarinic M2 receptor; format: protein assay; summary of the method: as §1
[11] = molecular target: Muscarinic acetylcholine receptor M2 and M5 (Homo sapiens) (UniProt P08172+P08912); test: Selectivity ratio of Ki for displacement of [3H]-NMS from human muscarinic M5 receptor to Ki for displacement of [3H]-NMS from human muscarinic M2 receptor; format: protein assay; summary of the method: as §1
[12] = Selectivity ratio of Ki for binding affinity to M1 receptor (unknown origin) to Ki for displacement of [3H]-Pirenzepine from human muscarinic M2 receptor
[13] = Selectivity ratio of Ki for binding affinity to M3 receptor (unknown origin) to Ki for displacement of [3H]-Pirenzepine from human muscarinic M2 receptor
[14] = Selectivity ratio of Ki for binding affinity to M4 receptor (unknown origin) to Ki for displacement of [3H]-Pirenzepine from human muscarinic M2 receptor
[15] = Selectivity ratio of Ki for binding affinity to M5 receptor (unknown origin) to Ki for displacement of [3H]-Pirenzepine from human muscarinic M2 receptor
[16] = molecular target: T1, Muscarinic acetylcholine receptor M2 (Homo sapiens); conditions: HEK293T, filed as antagonist

Chain of Muscarinic acetylcholine receptor M2 and M5 (Homo sapiens) (P08912 whole entry, looked up, one chain of several): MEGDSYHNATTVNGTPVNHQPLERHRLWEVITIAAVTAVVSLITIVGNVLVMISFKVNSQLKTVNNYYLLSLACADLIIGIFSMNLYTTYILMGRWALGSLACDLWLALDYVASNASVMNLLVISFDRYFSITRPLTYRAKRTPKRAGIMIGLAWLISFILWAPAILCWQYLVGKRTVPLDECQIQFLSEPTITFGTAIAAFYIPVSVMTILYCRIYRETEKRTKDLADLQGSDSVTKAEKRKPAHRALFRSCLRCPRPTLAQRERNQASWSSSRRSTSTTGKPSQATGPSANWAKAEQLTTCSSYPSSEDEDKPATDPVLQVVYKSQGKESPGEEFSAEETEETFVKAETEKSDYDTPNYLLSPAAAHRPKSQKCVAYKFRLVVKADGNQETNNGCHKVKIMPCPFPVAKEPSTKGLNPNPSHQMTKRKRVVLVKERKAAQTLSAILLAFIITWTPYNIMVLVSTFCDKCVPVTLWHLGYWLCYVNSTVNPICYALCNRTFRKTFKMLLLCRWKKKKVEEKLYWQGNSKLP

SMILES | Ki [7] | Ratio Ki [8] | Ratio Ki [9] | Ratio Ki [10] | Ratio Ki [11] | other results
O=C(CCOCCOCCNC(=O)c1ccc(-c2c3cc(F)c(=O)cc-3oc3cc(O)c(F)cc23)c(C(=O)O)c1)NCCOCCOCCNc1ccccc1C(=O)N1CCC(N2CCC(Cc3ccc(S(=O)(=O)c4cccc(Cl)c4)cc3)CC2)CC1 |  |  |  |  |  | Stability [1]: Stable; Activity [2]: Dose-dependent-effect; Activity [3]: inactive; Activity [4]: Active; Activity [5]: Active; Activity [6]: Active
Cc1cc(/C=C/C=C/c2ccc(N(C)C)cc2)cc(C)[n+]1CCN1CCN(CCCCC2CCN(CC(=O)N3c4ccccc4NC(=O)c4ccccc43)CC2)CC1 | 3.2 nM | 4 | 50.1 | 3.2 | 126 | 
CN(C)c1ccc2c(-c3ccc(C(=O)NCCN4CCN(CCCCC5CCN(CC(=O)N6c7ccccc7NC(=O)c7ccccc76)CC5)CC4)cc3C(=O)[O-])c3ccc(=[N+](C)C)cc-3oc2c1 | 0.2 nM | 10.7 | 339 | 4.1 | 741 | 
Cc1cc(/C=C/c2cc3c4c(c2)CCCN4CCC3)cc(C)[n+]1CCN1CCN(CCCCC2CCN(CC(=O)N3c4ccccc4NC(=O)c4ccccc43)CC2)CC1 | 1 nM | 5 | 66 | 2.8 | 132 | 
CCN(CC)CC1CCCCN1CC(=O)N1c2ccccc2C(=O)Nc2cccnc21 (stereo not given) |  |  |  |  |  | Ratio Ki [12]: 7; Ratio Ki [13]: 16; Ratio Ki [14]: 4; Ratio Ki [15]: 44
Nc1ccccc1C(=O)N1CCC(N2CCC(Cc3ccc(S(=O)(=O)c4cccc(Cl)c4)cc3)CC2)CC1 |  |  |  |  |  | Ka [16]: 8.06 10^3/s/M
CCCC(C)(C)C(=O)N(CC)CCCC1CCN(CC(=O)N2c3ccc(Cl)cc3C(=O)Nc3cccnc32)CC1 |  |  |  |  |  | Ratio Ki [12]: 355; Ratio Ki [13]: 26; Ratio Ki [14]: 6; Ratio Ki [15]: 48

More lines, main results first:

Ki [7] | Ratio Ki [8] | Ratio Ki [9] | Ratio Ki [10] | Ratio Ki [11] | SMILES | other results
1.7 nM | 3.4 | 72.4 | 2 | 155 | CN(C)c1ccc2c(-c3ccc(C(=O)NCCNC(=O)CCc4cn(CCCCC5CCN(CC(=O)N6c7ccccc7NC(=O)c7ccccc76)CC5)cn4)cc3C(=O)[O-])c3ccc(=[N+](C)C)cc-3oc2c1 | 
0.8 nM | 6.3 | 200 | 39.8 | 200 | CC1(C)C(/C=C/C=C/C=C2/N(CCCCCC(=O)NCCNC(=O)CCc3cn(CCCCC4CCN(CC(=O)N5c6ccccc6NC(=O)c6ccccc65)CC4)cn3)c3cccc(S(=O)(=O)O)c3C2(C)C)=[N+](CCCCS(=O)(=O)[O-])c2ccccc21 | 
0.9 nM | 5.4 | 93.3 | 4.7 | 77.6 | Cc1cc(/C=C/C=C/c2ccc(N(C)C)cc2)cc(C)[n+]1CCNC(=O)CCc1cn(CCCCC2CCN(CC(=O)N3c4ccccc4NC(=O)c4ccccc43)CC2)cn1 | 
1.3 nM | 5.2 | 51.3 | 1.9 | 30.1 | Cc1cc(/C=C/c2cc3c4c(c2)CCCN4CCC3)cc(C)[n+]1CCNC(=O)CCc1cn(CCCCC2CCN(CC(=O)N3c4ccccc4NC(=O)c4ccccc43)CC2)cn1 | 
0.7 nM | 1.4 | 53.7 | 0.6 | 14.5 | O=C(CCCCCNC(=O)COc1ccc(/C=C/C2=[N+]3C(=Cc4ccc(-c5cccs5)n4[B-]3(F)F)C=C2)cc1)NCCNC(=O)CCc1cn(CCCCC2CCN(CC(=O)N3c4ccccc4NC(=O)c4ccccc43)CC2)cn1 | 
